# Compounds with a hit are over-represented: about 6.4% of the library has one in this group of screens.
# Jurkat viability: cytotoxicity toward Jurkat T cells, primary screen, cytotoxicity control, cell-based, Jurkat E6.1, 60K MLSMR library; hit rate 1.2% among 56,000; inhibition, % at 4 µM; AID 463, 2006; Jurkat E6.1 viability, ATP luminescence, 48 h;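 active = inhibition above the mean inhibition of all tested compounds plus 3 SD, cut at about 28% in these data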
# H69AR inhibit: proliferation blockers of H69AR lung cancer cells, primary screen, cell-based, human, 86K library; H69AR lung tumor viability, ATP luminescence, 72 h; stronger effect = lower value; viability, % at 10 µM; hit rate 6% among 85,000; AID 598, 2007;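 active = viability at or below 40%; inactive = viability above 40%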;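 note: multidrug resistant small cell line overexpressing MRP-1 efflux transporter; 100% = mean luminescence of untreated control wells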
# tolC growth inh: growth inhibitors of E. coli tolC mutant, primary screen, strain BW25113 ΔtolC::kan, 384-well; OD615; growth inhibition, % at 10 µM (by protocol); hit rate 2.2% among 65,000; AID 573, 2007;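 active = growth inhibition at or above a cutoff equal to the mean over every tested compound plus 3 SD, cut at about 60% in these data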;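 note: growth measured after 20 h incubation at 37 °C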
#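 Doses: one dose of 10 µM final / Material: E. coli BW25113 ΔtolC::kan, tolC deletion mutant strain / Buffer or medium: LB with kanamycin 50 µg/mL / Evaluation: percent growth inhibition / Detection: optical density read at 615 nm / Incubation: 37 °C, 20 h exposure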
# Fibroblast inh: antiproliferative effect on LL 47 fibroblasts – human, LL 47 cells, CellTiter-Glo luminescence, primary screen | hit rate 1.1% among 85,000 | viability, % at 10 µM | AID 719, 2007 | LL 47 human lung fibroblast viability, ATP luminescence; stronger effect = lower value;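 active = viability at or below 50% in the single dose screen; inactive = viability above 50%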;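 note: compound exposure lasted 72 h before the ATP readout; 100% = median luminescence of untreated cell-only wells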
#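 Material: human LL 47 lung fibroblast cells; quantity: 1,150 cells/well; medium: IMEM plus 15% FBS; doses: 0.1% DMSO in all compound wells; timing: overnight attachment after seeding, then 72 h compound exposure at 37 °C; detection: CellTiter-Glo luminescence; measure: % viability of median cell-only signal; controls: cell-only wells, no compound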
# E coli WT exp: growth inhibitors of wild-type E. coli, primary screen, strain BW25113, expanded library, OD600; OD600 absorbance; growth inhibition, % at 100 µM; hit rate 0.15% among 98,000; AID 710, 2007;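 active = growth inhibition above about 50% at one test dose, limit read from the data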;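 note: growth measured after 20 h incubation at 37 °C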
# HUVEC inhibit: inhibitors of HUVEC proliferation, primary screen, cell-based, 384-well | CellTiter-Glo luminescence, 72 h; stronger effect = lower value | viability, % at 10 µM (by protocol) | hit rate 1.1% among 86,000 | AID 648, 2007;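 active = viability at or below 30%; inactive = viability above 30%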;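 note: 100% = median luminescence of DMSO-only cell control wells on each plate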
# The depositor's hits bear a star; . = no result shown.
SMILES,Jurkat viability,H69AR inhibit,tolC growth inh,Fibroblast inh,E coli WT exp,HUVEC inhibit
CN1/C(=C/C(=O)c2nc(S(C)(=O)=O)ncc2Cl)C(C)(C)c2ccccc21,102*,0.6*,48,19*,-3,24
O=C(Nc1ccccc1)c1ccc2nc(-c3ccco3)c(-c3ccco3)nc2c1,10,49,20,101,-18,67
COc1cccc(NC(=O)NCCCSC2CCCCC2)c1,.,86,.,101,13,100
CC1=C(C#N)c2nc(N)c(C#N)c(C)c2/C1=C\c1ccccc1,1,1.6*,74*,8.1*,.,13*
O=C(Nc1nc2c(s1)COc1ccccc1-2)c1cccs1,10,71,23,89,-16,67
COc1cc2ncnc(NCc3ccc(C)cc3)c2cc1OC,.,.,.,.,5,.
Cc1ccc(CSc2nc3c(c(=O)[nH]2)C(c2ccncc2)C2=C(CCCC2=O)N3)cc1 (centres undefined),-3,91,12,91,-2,66
c1ccc(-n2nnnc2-c2cnc(-c3ccncc3)nc2-c2cccs2)cc1,.,73,.,102,.,96
O=C1C(Cl)=C(N2CCN(Cc3ccccc3)CC2)C(=O)N1c1ccccc1,4,39*,-5,98,-9,93
COc1ccc(C2CC(c3ccccc3)n3nc(NC(=O)c4cccs4)nc3N2)cc1 (centres undefined),4,67,65*,95,-2,97
COc1cccc(NC(=O)Nc2nnc(-c3ccccc3SCc3ccccc3)s2)c1,.,17*,.,66,-8,79
COc1cccc(N2CCN(S(=O)(=O)c3ccc4nc(-c5ccccc5)[nH]c4c3)CC2)c1,11,13*,-9,97,-15,60
CCOc1c(Br)cc(C2NS(=O)(=O)N=C3CCCCCN32)cc1OC (centres undefined),1,34*,-4,85,5,94
CCc1c(C)nc2ncnn2c1N1CCC(C(=O)Nc2ccc(C)cc2)CC1,14,35*,12,100,-3,101
CCSc1nnc(NC(=O)C(CC)(C(F)(F)F)C(F)(F)F)s1,.,36*,0,95,2,73
CS(=O)(=O)c1nc(-c2ccccc2)cc(-c2ccccc2)c1C#N,.,1.5*,.,40*,-8,39
Cn1c(-c2ccc3c(c2)OCO3)cnc1NCc1ccccc1,0,24*,-20,87,15,65
CCCCC(=O)Nc1cccc(-c2nnc(-c3ccccc3)o2)c1,-1,60,68*,105,-5,71
CCN(C(=O)COC(=O)c1cnc(C)cn1)C1CCCCC1,1,99,-10,102,-1,86
CNc1nc(Nc2ccc(C(C)=O)cc2)nc(OC(C(F)(F)F)C(F)(F)F)n1,.,.,67*,.,-3,.
O=C(CCCCn1c(=O)c2ccccc2n(Cc2ccc(F)cc2)c1=O)NCc1ccco1,37*,22*,14,70,-9,56
CCOC(=O)c1cnc(SCc2ccc(C(C)(C)C)cc2)nc1N,.,68,.,94,-2,84
CCCC12CN(C(=O)c3ccc(OC)cc3)CC(C)(CN(C(=O)c3ccc(OC)cc3)C1)C2=O,-6,81,1,104,-9,102
CC(C)(C)n1nnnc1C(c1cccs1)N(Cc1ccccc1)Cc1ccco1 (centres undefined),7,71,18,95,-19,112
Cc1ccc2nc3c(c(N)c2c1)CCN3c1ccccc1,7,73,-7,89,-3,88
SMILES,Jurkat viability,H69AR inhibit,tolC growth inh,Fibroblast inh,E coli WT exp,HUVEC inhibit
CC(CN1CCOCC1)C(=O)c1ccccc1 (centres undefined),.,111,.,107,8,95
Cc1ccc(-n2nc3c(n2)/C(=N/O)CC/C3=N\O)cc1,.,57,.,84,.,73
COc1cccc(-c2nc(CS(=O)(=O)CC(=O)Nc3cc(C)ccc3C)c(C)o2)c1,4,20*,-15,103,-3,95
Cc1c(C(=O)Nc2ccncc2)sc2nc(-c3ccc(F)cc3)cn12,26,17*,10,76,-7,29*
Cc1ccccc1Cn1ccc(NC(=O)c2cnn3c(C(F)(F)F)cc(-c4ccco4)nc23)n1,6,34*,22,100,-10,75
CC(=O)C1=C(C)NC(SCC(=O)c2ccc(Cl)cc2)=C(C#N)C1c1ccco1 (centres undefined),-7,29*,50,.,-14,63
O=C(O)C1CCCN1S(=O)(=O)c1ccc2ccccc2c1 (centres undefined),.,88,-5,103,2,88
